Data reported in ChEMBL document CHEMBL5724801, “EUbOPEN Chemogenomics Library - Multiplex” (2024).
Where “and” joins values, the source holds several entries; their conditions need not be identical. Equal entries are not always repeated.

Test system: U2OS
Assay: Multiplex assay against U2OS
Type: toxicity, cell-based
Conditions: human
Summary of the method: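 Values for tubulin, mitochondrial-mass and membrane-permeability phenotypes are per cents of cells with healthy nuclei. These cells were identified by CellPathfinder machine-learning gating of live cells that had been stained at seeding with Hoechst33342, BioTracker Green Microtubule Cytoskeleton Dye, MitoTracker Red and Annexin V Alexa Fluor 680 and imaged on a CQ1 microscope at 37°C and 5% CO2 after compound addition. The gating first set Hoechst high-intensity objects apart from normal cells, then split normal cells into healthy, pyknosed or fragmented nuclei, and pyknosed cells into mitotic or apoptotic.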

[1] = 12 h, 1 µM, compound concentration 1 uM
[2] = 12 h, 10 µM, compound concentration 10 uM
[3] = 24 h, 1 µM, compound concentration 1 uM
[4] = 24 h, 10 µM, compound concentration 10 uM
[5] = 48 h, 1 µM, compound concentration 1 uM
[6] = 48 h, 10 µM, compound concentration 10 uM

With N#Cc1cc(F)cc(-c2nc(-c3ccc(F)cn3)no2)c1 the “Population Apoptotic (%)” value [1] was 55% and 100%, the “Population Fragmented Nuclei (%)” value [1] was 24% and 17% and the “Population Healthy Nuclei (%)” value [1] was 65% and 79%. For the same compound, the “Population Hoechst High Intensity Objects (%)” value [1] was 1% and 0%, the “Population Membrane Permeable-Phenotype (%)” value [1] was 5% and 6% and the “Population Mitochondria Different-Phenotype (%)” value [1] was 0% and 5%. The “Population Normal (%)” value [1] was 98% and 99%, the “Population Pyknosed Nuclei (%)” value [1] was 10% and 4% and the “Population Tubulin-Different-Phenotype (%)” value [1] was 3% and 2%. The “Total Cell Count” value [1] was 178 and 101, the “Population Apoptotic (%)” value [2] was 76% and 88% and the “Population Fragmented Nuclei (%)” value [2] was 33% and 12%. The “Population Healthy Nuclei (%)” value [2] was 59% and 81%, the “Population Hoechst High Intensity Objects (%)” value [2] was 1% and the “Population Membrane Permeable-Phenotype (%)” value [2] was 8% and 7%. The “Population Mitochondria Different-Phenotype (%)” value [2] was 2% and 4%, the “Population Mitotic Cells (%)” value [2] was 23% and 11% and the “Population Normal (%)” value [2] was 98%. For the same compound, the “Population Pyknosed Nuclei (%)” value [2] was 6%, the “Population Tubulin-Different-Phenotype (%)” value [2] was 2% and 1% and the “Total Cell Count” value [2] was 196 and 151. The “Population Apoptotic (%)” value [3] was 90%, the “Population Fragmented Nuclei (%)” value [3] was 22% and 8% and the “Population Healthy Nuclei (%)” value [3] was 66% and 84%. The “Population Hoechst High Intensity Objects (%)” value [3] was 4% and 0%, the “Population Membrane Permeable-Phenotype (%)” value [3] was 8% and 2% and the “Population Mitochondria Different-Phenotype (%)” value [3] was 0% and 3%. The “Population Mitotic Cells (%)” value [3] was 9% and 10%, the “Population Normal (%)” value [3] was 95% and 99% and the “Population Pyknosed Nuclei (%)” value [3] was 11% and 8%. The “Population Tubulin-Different-Phenotype (%)” value [3] was 4% and 2%, the “Total Cell Count” value [3] was 197 and 126 and the “Population Apoptotic (%)” value [4] was 93% and 88%. The “Population Healthy Nuclei (%)” value [4] was 60% and 85%, the “Population Hoechst High Intensity Objects (%)” value [4] was 1% and 0% and the “Population Membrane Permeable-Phenotype (%)” value [4] was 7% and 5%. The “Population Mitochondria Different-Phenotype (%)” value [4] was 0% and 1%, the “Population Mitotic Cells (%)” value [4] was 6% and 11% and the “Population Normal (%)” value [4] was 98% and 99%. The “Population Pyknosed Nuclei (%)” value [4] was 7% and 4%, the “Population Tubulin-Different-Phenotype (%)” value [4] was 2% and 1% and the “Total Cell Count” value [4] was 230 and 216. The “Population Apoptotic (%)” value [5] was 96% and 100%, the “Population Fragmented Nuclei (%)” value [5] was 18% and 15% and the “Population Healthy Nuclei (%)” value [5] was 71% and 79%. The “Population Hoechst High Intensity Objects (%)” value [5] was 1%, the “Population Membrane Permeable-Phenotype (%)” value [5] was 4% and the “Population Mitochondria Different-Phenotype (%)” value [5] was 0% and 3%. For the same compound, the “Population Mitotic Cells (%)” value [5] was 3% and 0%, the “Population Normal (%)” value [5] was 98% and the “Population Pyknosed Nuclei (%)” value [5] was 9% and 5%. For the same compound, the “Population Tubulin-Different-Phenotype (%)” value [5] was 2% and 1%, the “Total Cell Count” value [5] was 290 and 199 and the “Population Apoptotic (%)” value [6] was 85% and 94%. For the same compound, the “Population Fragmented Nuclei (%)” value [6] was 30% and 10%, the “Population Healthy Nuclei (%)” value [6] was 62% and 84% and the “Population Hoechst High Intensity Objects (%)” value [6] was 1%. The “Population Membrane Permeable-Phenotype (%)” value [6] was 6% and 4%, the “Population Mitochondria Different-Phenotype (%)” value [6] was 2% and the “Population Mitotic Cells (%)” value [6] was 14% and 5%. For the same compound, the “Population Normal (%)” value [6] was 98%, the “Population Pyknosed Nuclei (%)” value [6] was 7% and 5% and the “Population Tubulin-Different-Phenotype (%)” value [6] was 3% and 2%. The “Total Cell Count” value [6] was 282 and 344.

In the case of O=C(CCCc1ccccc1)Nc1nc2ccccc2c(=O)s1, the “Population Apoptotic (%)” value [1] was 92% and 55%, the “Population Fragmented Nuclei (%)” value [1] was 26% and 17% and the “Population Healthy Nuclei (%)” value [1] was 64% and 74%. The “Population Hoechst High Intensity Objects (%)” value [1] was 2% and 0%, the “Population Membrane Permeable-Phenotype (%)” value [1] was 4% and 7% and the “Population Mitochondria Different-Phenotype (%)” value [1] was 2% and 3%. For the same compound, the “Population Normal (%)” value [1] was 97% and 100%, the “Population Pyknosed Nuclei (%)” value [1] was 9% and 7% and the “Population Tubulin-Different-Phenotype (%)” value [1] was 1% and 2%. The “Total Cell Count” value [1] was 274 and 113, the “Population Apoptotic (%)” value [2] was 72% and 100% and the “Population Fragmented Nuclei (%)” value [2] was 31% and 20%. The “Population Healthy Nuclei (%)” value [2] was 58% and 67%, the “Population Hoechst High Intensity Objects (%)” value [2] was 2% and 4% and the “Population Membrane Permeable-Phenotype (%)” value [2] was 2% and 7%. The “Population Mitochondria Different-Phenotype (%)” value [2] was 0% and 6%, the “Population Normal (%)” value [2] was 97% and 95% and the “Population Pyknosed Nuclei (%)” value [2] was 9% and 11%. The “Population Tubulin-Different-Phenotype (%)” value [2] was 1% and 6%, the “Total Cell Count” value [2] was 270 and 101 and the “Population Apoptotic (%)” value [3] was 79% and 84%. For the same compound, the “Population Fragmented Nuclei (%)” value [3] was 22% and 17%, the “Population Healthy Nuclei (%)” value [3] was 68% and 73% and the “Population Hoechst High Intensity Objects (%)” value [3] was 1% and 0%. The “Population Membrane Permeable-Phenotype (%)” value [3] was 4% and 8%, the “Population Mitochondria Different-Phenotype (%)” value [3] was 2% and the “Population Mitotic Cells (%)” value [3] was 20% and 15%. The “Population Normal (%)” value [3] was 98% and 100%, the “Population Pyknosed Nuclei (%)” value [3] was 9% and the “Population Tubulin-Different-Phenotype (%)” value [3] was 2% and 3%. The “Total Cell Count” value [3] was 325 and 141, the “Population Apoptotic (%)” value [4] was 86% and 100% and the “Population Fragmented Nuclei (%)” value [4] was 25% and 19%. For the same compound, the “Population Healthy Nuclei (%)” value [4] was 65% and 71%, the “Population Hoechst High Intensity Objects (%)” value [4] was 2% and 1% and the “Population Membrane Permeable-Phenotype (%)” value [4] was 5% and 8%. For the same compound, the “Population Mitochondria Different-Phenotype (%)” value [4] was 1% and 2%, the “Population Mitotic Cells (%)” value [4] was 13% and 0% and the “Population Normal (%)” value [4] was 97% and 98%. For the same compound, the “Population Pyknosed Nuclei (%)” value [4] was 9%, the “Population Tubulin-Different-Phenotype (%)” value [4] was 4% and 3% and the “Total Cell Count” value [4] was 319 and 124. For the same compound, the “Population Apoptotic (%)” value [5] was 91% and 87%, the “Population Fragmented Nuclei (%)” value [5] was 13% and 19% and the “Population Healthy Nuclei (%)” value [5] was 76% and 71%. The “Population Hoechst High Intensity Objects (%)” value [5] was 7% and 5%, the “Population Membrane Permeable-Phenotype (%)” value [5] was 3% and the “Population Mitochondria Different-Phenotype (%)” value [5] was 2% and 3%. The “Population Mitotic Cells (%)” value [5] was 8% and 12%, the “Population Normal (%)” value [5] was 92% and 94% and the “Population Pyknosed Nuclei (%)” value [5] was 9% and 8%. For the same compound, the “Population Tubulin-Different-Phenotype (%)” value [5] was 1% and 6%, the “Total Cell Count” value [5] was 394 and 192 and the “Population Apoptotic (%)” value [6] was 91% and 95%. For the same compound, the “Population Fragmented Nuclei (%)” value [6] was 20% and 15%, the “Population Healthy Nuclei (%)” value [6] was 70% and 72% and the “Population Hoechst High Intensity Objects (%)” value [6] was 2% and 0%. For the same compound, the “Population Membrane Permeable-Phenotype (%)” value [6] was 5% and 9%, the “Population Mitochondria Different-Phenotype (%)” value [6] was 0% and 3% and the “Population Mitotic Cells (%)” value [6] was 8% and 4%. For the same compound, the “Population Normal (%)” value [6] was 97% and 99%, the “Population Pyknosed Nuclei (%)” value [6] was 8% and 12% and the “Population Tubulin-Different-Phenotype (%)” value [6] was 3% and 5%. For the same compound, the “Total Cell Count” value [6] was 427 and 175.
